Reference: ChEMBL document CHEMBL4831480, “Identification of First-in-Class Inhibitors of Kallikrein-Related Peptidase 6 That Promote Oligodendrocyte Differentiation” (J Med Chem, 2021)

Key:
Caspase-3 (Homo sapiens) = molecular target: T1, Caspase-3 (Homo sapiens) (UniProt P42574); test: Inhibition of Caspase-3 (unknown origin) assessed as inhibition of release of AMC fluorescent product using Ac-DEVD-AMC as substrate at 10 uM incubated for 30 mins by microplate reader relative to control
T1 sequence (whole entry): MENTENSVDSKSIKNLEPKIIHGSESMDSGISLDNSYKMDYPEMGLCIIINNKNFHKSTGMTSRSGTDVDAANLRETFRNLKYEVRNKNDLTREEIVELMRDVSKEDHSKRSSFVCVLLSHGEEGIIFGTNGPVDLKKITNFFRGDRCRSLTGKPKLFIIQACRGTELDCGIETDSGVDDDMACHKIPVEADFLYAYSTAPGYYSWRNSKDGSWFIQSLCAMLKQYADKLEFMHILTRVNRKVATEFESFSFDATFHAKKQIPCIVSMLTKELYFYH
In short: (§1)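 Each inhibitor at 10 μM was preincubated 15 min at 37 °C with the protease at an optimized concentration in its own buffer. Reaction started with AMC substrate: Ac-VDVAD-AMC 25 μM (caspase-2), Ac-DEVD-AMC 10 μM (caspase-3), Ac-VEID-AMC 100 μM (caspase-6), Z-LR-AMC 50 μM (cathepsin L), Z-GGR-AMC 100 μM (tPA). Read for 30 min at 37 °C; % inhibition from initial rates versus DMSO; 3 independent experiments.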

Trypsin-3 (Homo sapiens) = molecular target: T2, Trypsin-3 (Homo sapiens) (UniProt P35030); test: Inhibition of Trypsin 3 (unknown origin) assessed as inhibition of release of AMC fluorescent product using […] as substrate at 10 uM incubated for 30 mins by microplate reader relative to control
T2 sequence (whole entry): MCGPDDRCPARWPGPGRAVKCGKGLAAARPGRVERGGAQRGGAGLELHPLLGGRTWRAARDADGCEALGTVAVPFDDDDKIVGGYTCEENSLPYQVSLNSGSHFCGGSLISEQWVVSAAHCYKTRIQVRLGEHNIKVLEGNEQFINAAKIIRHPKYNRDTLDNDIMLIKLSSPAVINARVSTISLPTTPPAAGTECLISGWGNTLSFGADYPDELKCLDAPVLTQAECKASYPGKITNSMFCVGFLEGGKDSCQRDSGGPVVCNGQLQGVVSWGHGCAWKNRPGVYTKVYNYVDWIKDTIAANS

Homo sapiens = species: Homo sapiens; test: Inhibition of Matriptase (unknown origin) assessed as inhibition of release of AMC fluorescent product using […] as substrate at 10 uM incubated for 30 mins by microplate reader relative to control
[1] = molecular target: Kallikrein-4 (Homo sapiens) (UniProt Q9Y5K2); test: Inhibition of KLK4 (unknown origin) assessed as inhibition of release of AMC fluorescent product using H-VPR-AMC as substrate at 10 uM incubated for 30 mins by microplate reader relative to control
Caspase-6 (Homo sapiens) = molecular target: T3, Caspase-6 (Homo sapiens) (UniProt P55212); test: Inhibition of Caspase-6 (unknown origin) assessed as inhibition of release of AMC fluorescent product using Ac-VEID-AMC as substrate at 10 uM incubated for 30 mins by microplate reader relative to control; in short: as §1
T3 sequence (whole entry): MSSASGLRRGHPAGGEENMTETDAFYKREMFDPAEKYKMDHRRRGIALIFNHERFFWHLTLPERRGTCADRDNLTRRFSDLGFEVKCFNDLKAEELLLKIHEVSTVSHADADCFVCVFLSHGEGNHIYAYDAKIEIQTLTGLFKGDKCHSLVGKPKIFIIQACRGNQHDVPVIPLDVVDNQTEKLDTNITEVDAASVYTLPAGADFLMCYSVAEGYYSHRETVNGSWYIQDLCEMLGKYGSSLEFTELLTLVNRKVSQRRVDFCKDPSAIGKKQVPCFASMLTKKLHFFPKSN

[2] = molecular target: Tissue-type plasminogen activator (Homo sapiens) (UniProt P00750); test: Inhibition of tPA (unknown origin) assessed as inhibition of release of AMC fluorescent product using Z-GGR-AMC as substrate at 10 uM incubated for 30 mins by microplate reader relative to control; in short: as §1
[3] = molecular target: T4, Kallikrein-14 (Homo sapiens) (UniProt Q9P0G3); test: Inhibition of KLK14 (unknown origin) assessed as inhibition of release of AMC fluorescent product using H-VPR-AMC as substrate at 10 uM incubated for 30 mins by microplate reader relative to control
T4 sequence (whole entry): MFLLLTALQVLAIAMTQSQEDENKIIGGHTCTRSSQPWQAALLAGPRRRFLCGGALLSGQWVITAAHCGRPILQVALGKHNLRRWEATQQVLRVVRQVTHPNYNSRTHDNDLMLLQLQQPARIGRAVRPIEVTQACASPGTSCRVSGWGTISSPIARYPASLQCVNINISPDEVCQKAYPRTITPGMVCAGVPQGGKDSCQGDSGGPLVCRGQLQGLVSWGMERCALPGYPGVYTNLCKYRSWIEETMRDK

[4] = molecular target: T5, Kallikrein-13 (Homo sapiens) (UniProt Q9UKR3); test: Inhibition of KLK13 (unknown origin) assessed as inhibition of release of AMC fluorescent product using H-VPR-AMC as substrate at 10 uM incubated for 30 mins by microplate reader relative to control
T5 sequence (whole entry): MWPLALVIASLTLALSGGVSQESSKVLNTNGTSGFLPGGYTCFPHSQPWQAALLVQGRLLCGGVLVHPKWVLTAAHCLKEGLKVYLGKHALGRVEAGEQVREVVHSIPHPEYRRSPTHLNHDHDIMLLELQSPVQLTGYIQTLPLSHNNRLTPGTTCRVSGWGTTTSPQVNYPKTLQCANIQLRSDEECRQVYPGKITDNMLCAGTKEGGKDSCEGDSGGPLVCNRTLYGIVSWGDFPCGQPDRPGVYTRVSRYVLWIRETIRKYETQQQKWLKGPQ

[5] = molecular target: T6, Kallikrein-11 (Homo sapiens) (UniProt Q9UBX7); test: Inhibition of KLK11 (unknown origin) assessed as inhibition of release of AMC fluorescent product using Boc-QAR-AMC as substrate at 10 uM incubated for 30 mins by microplate reader relative to control
T6 sequence (whole entry): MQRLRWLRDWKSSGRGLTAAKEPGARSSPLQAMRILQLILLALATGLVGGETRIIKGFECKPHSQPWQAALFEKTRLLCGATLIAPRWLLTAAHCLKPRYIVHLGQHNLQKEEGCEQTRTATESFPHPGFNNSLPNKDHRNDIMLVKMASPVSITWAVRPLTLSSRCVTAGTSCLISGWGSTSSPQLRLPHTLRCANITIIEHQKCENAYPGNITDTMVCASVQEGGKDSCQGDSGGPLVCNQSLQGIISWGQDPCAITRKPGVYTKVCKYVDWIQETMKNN

Trypsin (Homo sapiens) = Trypsin (Homo sapiens) (UniProt P07477+P07478+P35030); test: Inhibition of Trypsin (unknown origin) assessed as inhibition of release of AMC fluorescent product using […] as substrate at 10 uM incubated for 30 mins by microplate reader relative to control; format: protein assay

Tissue-type plasminogen activator (Homo sapiens), sequence (P00750 36-562 limits assumed): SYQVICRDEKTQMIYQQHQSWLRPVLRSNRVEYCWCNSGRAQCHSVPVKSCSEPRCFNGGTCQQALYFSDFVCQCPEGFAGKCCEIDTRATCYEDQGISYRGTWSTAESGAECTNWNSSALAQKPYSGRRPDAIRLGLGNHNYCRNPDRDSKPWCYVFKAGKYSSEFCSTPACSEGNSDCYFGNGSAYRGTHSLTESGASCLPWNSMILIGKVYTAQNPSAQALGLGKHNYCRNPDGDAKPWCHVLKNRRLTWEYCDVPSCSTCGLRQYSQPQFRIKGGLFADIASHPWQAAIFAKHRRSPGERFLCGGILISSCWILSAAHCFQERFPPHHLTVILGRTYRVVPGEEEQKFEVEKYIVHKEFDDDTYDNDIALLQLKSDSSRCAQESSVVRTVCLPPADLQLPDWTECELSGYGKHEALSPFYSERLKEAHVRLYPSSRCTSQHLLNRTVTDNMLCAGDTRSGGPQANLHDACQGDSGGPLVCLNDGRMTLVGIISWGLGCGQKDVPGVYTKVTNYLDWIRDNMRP
Kallikrein-4 (Homo sapiens), sequence (Q9Y5K2 whole entry): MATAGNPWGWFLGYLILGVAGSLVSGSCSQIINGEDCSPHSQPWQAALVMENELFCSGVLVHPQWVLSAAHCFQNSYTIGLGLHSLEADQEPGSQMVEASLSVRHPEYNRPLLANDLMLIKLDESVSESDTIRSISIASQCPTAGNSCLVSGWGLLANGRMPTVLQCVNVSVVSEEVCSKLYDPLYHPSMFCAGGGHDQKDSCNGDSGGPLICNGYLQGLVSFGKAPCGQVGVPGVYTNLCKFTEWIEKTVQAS

CC(C)(C)c1ccc(O)c(C(=O)Nc2ccc(CN)cc2)c1.Cl
inhibition (Caspase-3 (Homo sapiens)): 11%
inhibition (Trypsin-3 (Homo sapiens)): 15%
inhibition (Homo sapiens): 0%
inhibition [1]: 0%
inhibition (Caspase-6 (Homo sapiens)): 13%
inhibition [2]: 11%
inhibition [3]: 1.5%
inhibition [4]: 5%
inhibition [5]: 56%
inhibition (Trypsin (Homo sapiens)): 5%

COc1ccc2c(O)c(C(=O)Nc3ccc(CN)cc3)ccc2c1
inhibition (Caspase-3 (Homo sapiens)): 3%
inhibition (Trypsin-3 (Homo sapiens)): 32%
inhibition (Homo sapiens): 37%
inhibition [1]: 3%
inhibition (Caspase-6 (Homo sapiens)): 70%
inhibition [2]: 10%
inhibition [3]: 16%
inhibition [4]: 0%
inhibition [5]: 0%
inhibition (Trypsin (Homo sapiens)): 41%

Cc1ccc2ccc(C(=O)Nc3ccc(CN)cc3)c(O)c2c1
inhibition (Caspase-3 (Homo sapiens)): 10%
inhibition (Trypsin-3 (Homo sapiens)): 21%
inhibition (Homo sapiens): 0%
inhibition [1]: 6%
inhibition (Caspase-6 (Homo sapiens)): 31%
inhibition [2]: 9%
inhibition [3]: 4%
inhibition [4]: 12%
inhibition [5]: 88%
inhibition (Trypsin (Homo sapiens)): 32%

Cc1ccc(C(=O)Nc2ccc(CN)cc2)c(O)c1.Cl
inhibition (Caspase-3 (Homo sapiens)): 0%
inhibition (Trypsin-3 (Homo sapiens)): 20%
inhibition (Homo sapiens): 0%
inhibition [1]: 0%
inhibition (Caspase-6 (Homo sapiens)): 5%
inhibition [2]: 0%
inhibition [3]: 3%
inhibition [4]: 10%
inhibition [5]: 39%
inhibition (Trypsin (Homo sapiens)): 15%

Cl.NCc1ccc(NC(=O)c2ccc3ccccc3c2O)cc1
inhibition (Caspase-3 (Homo sapiens)): 10%
inhibition (Trypsin-3 (Homo sapiens)): 30%
inhibition (Homo sapiens): 29%
inhibition [1]: 14%
inhibition (Caspase-6 (Homo sapiens)): 56%
inhibition [2]: 18%
inhibition [3]: 11%
inhibition [4]: 2%
inhibition [5]: 80%
inhibition (Trypsin (Homo sapiens)): 34%

Cl.NCc1ccc(NC(=O)c2cc3ccccc3cc2O)cc1
inhibition (Caspase-3 (Homo sapiens)): 5%
inhibition (Trypsin-3 (Homo sapiens)): 36%
inhibition (Homo sapiens): 8%
inhibition [1]: 2%
inhibition (Caspase-6 (Homo sapiens)): 40%
inhibition [2]: 6%
inhibition [3]: 5%
inhibition [4]: 19%
inhibition [5]: 45%
inhibition (Trypsin (Homo sapiens)): 25%

CC(C)c1ccc(C(=O)Nc2ccc(CN)cc2)c(O)c1
inhibition (Caspase-3 (Homo sapiens)): 13%
inhibition (Trypsin-3 (Homo sapiens)): 73%
inhibition (Homo sapiens): 13%
inhibition [1]: 45%
inhibition (Caspase-6 (Homo sapiens)): 12%
inhibition [2]: 6%
inhibition [3]: 12%
inhibition [4]: 15%
inhibition [5]: 75%
inhibition (Trypsin (Homo sapiens)): 91%
